Experimental findings from ChEMBL document CHEMBL1806394, “Synthesis, in vitro evaluation and molecular docking studies of new triazole derivatives as antifungal agents” (2011) are described below.

What all share (type): functional
Assay [1] deals with Candida albicans. Put plainly: Antifungal activity against Candida albicans SC5314 by micro-broth dilution method. The procedure, abridged:
(§1)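 MIC80 determined by broth microdilution following NCCLS methods. C. albicans SC5314 and Y0109 and C. neoformans BLS108 served as quality-control strains and were included in every assay. Fluconazole, itraconazole, voriconazole and amphotericin B were run as positive controls.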
For orientation: In broth dilution the organism is exposed to a series of concentrations in liquid medium.

Assay [2] deals with Candida albicans. As to the kind of experiment: Antifungal activity against Candida albicans Y0109 by micro-broth dilution method. The procedure, abridged:
as §1

Assay [3] relates to Candida tropicalis. Put plainly: Antifungal activity against Candida tropicalis by micro-broth dilution method. The procedure, abridged: as §1
In assay [4] the test system is Candida parapsilosis. Put plainly: Antifungal activity against Candida parapsilosis by micro-broth dilution method. The note with it: Lodderomyces parapsilosis. The method, boiled down: as §1
Assay [5] has as its system Kluyveromyces marxianus. Put plainly: Antifungal activity against Candida kefyr by micro-broth dilution method.
In assay [6] the test system is Cryptococcus neoformans. Put plainly: Antifungal activity against Cryptococcus neoformans BLS108 by micro-broth dilution method. The method, boiled down:
as §1

Assay [7] deals with Trichophyton rubrum. Put plainly: Antifungal activity against Trichophyton rubrum by micro-broth dilution method. The procedure, abridged:
as §1

Assay [8] has as its system Aspergillus fumigatus. As to the kind of experiment: Antifungal activity against Aspergillus fumigatus by micro-broth dilution method. The procedure, abridged:
as §1

Converted amounts (≈) assume the structure as drawn.

In general, MIC80 refers to the lowest concentration that inhibits either 80% of growth or 80% of the strains tested, depending on the study. Low readings indicate greater potency, high ones weaker potency. Turning to `OC(Cn1cncn1)(Cn1cncn1)c1ccc(F)cc1F` [FLUCONAZOLE], the MIC80 in assay [1] amounted to 0.25 µg/mL (≈ 0.816 µM); in assay [2], 0.25 µg/mL (≈ 0.816 µM); in assay [3], 1 µg/mL (≈ 3.27 µM); in assay [4], 0.25 µg/mL (≈ 0.816 µM); in assay [5], 4 µg/mL (≈ 13.1 µM); in assay [6], 1 µg/mL (≈ 3.27 µM). Further, the MIC80 in assay [7] was 1 µg/mL (≈ 3.27 µM); in assay [8], more than 64 µg/mL.

For the compound `O=C(/C=C/c1ccc(Cl)c(Cl)c1)Nc1ccc(-n2cnn(CC(O)(Cn3cncn3)c3ccc(F)cc3F)c2=O)cc1` (single isomer, unassigned), the MIC80 is 4 µg/mL (≈ 6.53 µM) in assay [1]; 4 µg/mL (≈ 6.53 µM) in assay [2]; 4 µg/mL (≈ 6.53 µM) in assay [3]; 64 µg/mL (≈ 105 µM) in assay [4]; more than 64 µg/mL in assay [5]; more than 64 µg/mL in assay [6]. For the same compound, the MIC80 in assay [7] and in assay [8] was more than 64 µg/mL each time.

On to `COc1ccc(/C=C/C(=O)Nc2ccc(-n3cnn(CC(O)(Cn4cncn4)c4ccc(F)cc4F)c3=O)cc2)cc1` (single isomer, unassigned), for which the MIC80 in assay [1] was 4 µg/mL (≈ 6.97 µM); in assay [2], more than 64 µg/mL; in assay [3], more than 64 µg/mL; in assay [4] it was more than 64 µg/mL; in assay [5], more than 64 µg/mL; in assay [6] it was more than 64 µg/mL. Moreover, the MIC80 in assay [7] and in assay [8] was more than 64 µg/mL throughout.

`O=C(/C=C/c1ccc(F)cc1)Nc1ccc(-n2cnn(CC(O)(Cn3cncn3)c3ccc(F)cc3F)c2=O)cc1` (single isomer, unassigned): the MIC80 in assay [1], in assay [2], in assay [3], in assay [4], in assay [5] and in assay [6] was more than 64 µg/mL each time. Further, the MIC80 in assay [7] and in assay [8] was more than 64 µg/mL each time.

As to `Cc1ccc(C(=O)Nc2ccc(-n3cnn(CC(O)(Cn4cncn4)c4ccc(F)cc4F)c3=O)cc2)c(C)c1` (single isomer, unassigned), the MIC80 is 0.0625 µg/mL (≈ 0.115 µM) in assay [1]; 0.0625 µg/mL (≈ 0.115 µM) in assay [2]; 1 µg/mL (≈ 1.83 µM) in assay [3]; 0.0625 µg/mL (≈ 0.115 µM) in assay [4]; 64 µg/mL (≈ 117 µM) in assay [5]; more than 64 µg/mL in assay [6]. Moreover, the MIC80 in assay [7] and in assay [8] was more than 64 µg/mL each time.

As for `O=C(Nc1ccc(-n2cnn(CC(O)(Cn3cncn3)c3ccc(F)cc3F)c2=O)cc1)c1ccc(F)cc1` (single isomer, unassigned), the MIC80 in assay [1] was 0.0625 µg/mL (≈ 0.117 µM); in assay [2] it was 1 µg/mL (≈ 1.87 µM); in assay [3] it was 0.0625 µg/mL (≈ 0.117 µM); in assay [4], 0.0625 µg/mL (≈ 0.117 µM); in assay [5] it was 4 µg/mL (≈ 7.47 µM); in assay [6], 64 µg/mL (≈ 120 µM). The MIC80 in assay [7] was 16 µg/mL (≈ 29.9 µM); in assay [8] it was more than 64 µg/mL.

`O=C(/C=C/c1cccc([N+](=O)[O-])c1)Nc1ccc(-n2cnn(CC(O)(Cn3cncn3)c3ccc(F)cc3F)c2=O)cc1` (single isomer, unassigned): the MIC80 in assay [1] was 0.00024 µg/mL (≈ 0.000408 µM); in assay [2], 0.00024 µg/mL (≈ 0.000408 µM); in assay [3], 0.25 µg/mL (≈ 0.425 µM); in assay [4] it was 0.0039 µg/mL (≈ 0.00663 µM); in assay [5] it was 16 µg/mL (≈ 27.2 µM); in assay [6], more than 64 µg/mL. For the same compound, the MIC80 in assay [7] was 64 µg/mL (≈ 109 µM); in assay [8], more than 64 µg/mL.

Consider `CCCc1ccc(C(=O)Nc2ccc(-n3cnn(CC(O)(Cn4cncn4)c4ccc(F)cc4F)c3=O)cc2)cc1` (single isomer, unassigned), for which the MIC80 in assay [1] was 0.0039 µg/mL (≈ 0.00697 µM); in assay [2], 1 µg/mL (≈ 1.79 µM); in assay [3] it was 1 µg/mL (≈ 1.79 µM); in assay [4], 4 µg/mL (≈ 7.15 µM); in assay [5] it was more than 64 µg/mL; in assay [6], more than 64 µg/mL. Besides, the MIC80 in assay [7] and in assay [8] was more than 64 µg/mL each time.

For the compound `O=C(/C=C/c1ccccc1F)Nc1ccc(-n2cnn(CC(O)(Cn3cncn3)c3ccc(F)cc3F)c2=O)cc1` (single isomer, unassigned), the MIC80 in assay [1] is 1 µg/mL (≈ 1.78 µM); in assay [2], 1 µg/mL (≈ 1.78 µM); in assay [3], 4 µg/mL (≈ 7.12 µM); in assay [4], 4 µg/mL (≈ 7.12 µM); in assay [5], more than 64 µg/mL; in assay [6], more than 64 µg/mL. The MIC80 in assay [7] and in assay [8] was more than 64 µg/mL each time.

For the compound `CC(C)c1ccc(C(=O)Nc2ccc(-n3cnn(CC(O)(Cn4cncn4)c4ccc(F)cc4F)c3=O)cc2)cc1` (single isomer, unassigned), the MIC80 in assay [1] was 4 µg/mL (≈ 7.15 µM); in assay [2], 4 µg/mL (≈ 7.15 µM); in assay [3], 4 µg/mL (≈ 7.15 µM); in assay [4] it was 4 µg/mL (≈ 7.15 µM); in assay [5], more than 64 µg/mL; in assay [6] it was more than 64 µg/mL. Moreover, the MIC80 in assay [7] and in assay [8] was more than 64 µg/mL in each case.

In the case of `O=C(Nc1ccc(-n2cnn(CC(O)(Cn3cncn3)c3ccc(F)cc3F)c2=O)cc1)c1ccccc1Br` (single isomer, unassigned), the MIC80 in assay [1] is 1 µg/mL (≈ 1.68 µM); in assay [2], 4 µg/mL (≈ 6.71 µM); in assay [3], 4 µg/mL (≈ 6.71 µM); in assay [4] it was 1 µg/mL (≈ 1.68 µM); in assay [5], more than 64 µg/mL; in assay [6] it was 16 µg/mL (≈ 26.8 µM). The MIC80 in assay [7] and in assay [8] was more than 64 µg/mL in each case.

For the compound `O=C(/C=C/c1ccc(Cl)cc1)Nc1ccc(-n2cnn(CC(O)(Cn3cncn3)c3ccc(F)cc3F)c2=O)cc1` (single isomer, unassigned), the MIC80 in assay [1] was 4 µg/mL (≈ 6.92 µM); in assay [2] it was 16 µg/mL (≈ 27.7 µM); in assay [3] it was more than 64 µg/mL; in assay [4], more than 64 µg/mL; in assay [5], more than 64 µg/mL; in assay [6], more than 64 µg/mL. Also, the MIC80 in assay [7] and in assay [8] was more than 64 µg/mL each time.

As to `CCCCCc1ccc(C(=O)Nc2ccc(-n3cnn(CC(O)(Cn4cncn4)c4ccc(F)cc4F)c3=O)cc2)cc1` (single isomer, unassigned), the MIC80 in assay [1] is 4 µg/mL (≈ 6.81 µM); in assay [2], more than 64 µg/mL; in assay [3], more than 64 µg/mL; in assay [4] it was more than 64 µg/mL; in assay [5], more than 64 µg/mL; in assay [6], more than 64 µg/mL. Also, the MIC80 in assay [7] and in assay [8] was more than 64 µg/mL throughout.

As to `Cc1ccccc1C(=O)Nc1ccc(-n2cnn(CC(O)(Cn3cncn3)c3ccc(F)cc3F)c2=O)cc1` (single isomer, unassigned), the MIC80 in assay [1] was 0.25 µg/mL (≈ 0.47 µM); in assay [2], 0.0625 µg/mL (≈ 0.118 µM); in assay [3] it was 1 µg/mL (≈ 1.88 µM); in assay [4], 0.0156 µg/mL (≈ 0.0293 µM); in assay [5] it was more than 64 µg/mL; in assay [6], more than 64 µg/mL. The MIC80 in assay [7] and in assay [8] was more than 64 µg/mL throughout.

For `O=C(/C=C/c1ccccc1[N+](=O)[O-])Nc1ccc(-n2cnn(CC(O)(Cn3cncn3)c3ccc(F)cc3F)c2=O)cc1` (single isomer, unassigned), the MIC80 is 1 µg/mL (≈ 1.7 µM) in assay [1]; 1 µg/mL (≈ 1.7 µM) in assay [2]; 1 µg/mL (≈ 1.7 µM) in assay [3]; 1 µg/mL (≈ 1.7 µM) in assay [4]; more than 64 µg/mL in assay [5]; more than 64 µg/mL in assay [6]. Besides, the MIC80 in assay [7] and in assay [8] was more than 64 µg/mL throughout.

Consider `Cc1cccc(/C=C/C(=O)Nc2ccc(-n3cnn(CC(O)(Cn4cncn4)c4ccc(F)cc4F)c3=O)cc2)c1C` (single isomer, unassigned), for which the MIC80 is 1 µg/mL (≈ 1.75 µM) in assay [1]; 4 µg/mL (≈ 7 µM) in assay [2]; 16 µg/mL (≈ 28 µM) in assay [3]; more than 64 µg/mL in assay [4]; more than 64 µg/mL in assay [5]; more than 64 µg/mL in assay [6]. The MIC80 in assay [7] and in assay [8] was more than 64 µg/mL each time.

In the case of `O=C(/C=C/c1ccc([N+](=O)[O-])cc1)Nc1ccc(-n2cnn(CC(O)(Cn3cncn3)c3ccc(F)cc3F)c2=O)cc1` (single isomer, unassigned), the MIC80 is more than 64 µg/mL in assay [1]; more than 64 µg/mL in assay [2]; more than 64 µg/mL in assay [3]; 1 µg/mL (≈ 1.7 µM) in assay [4]; more than 64 µg/mL in assay [5]; more than 64 µg/mL in assay [6]. The MIC80 in assay [7] and in assay [8] was more than 64 µg/mL in each case.

Turning to `CCC(C)n1ncn(-c2ccc(N3CCN(c4ccc(OCC5COC(Cn6cncn6)(c6ccc(Cl)cc6Cl)O5)cc4)CC3)cc2)c1=O` (stereo not drawn) [ITRACONAZOLE], the MIC80 in assay [1], in assay [2], in assay [3], in assay [4], in assay [5] and in assay [6] was 0.0625 µg/mL (≈ 0.0886 µM) each time. The MIC80 in assay [7] and in assay [8] was 0.0625 µg/mL (≈ 0.0886 µM) in each case.

As for `O=C(Nc1ccc(-n2cnn(CC(O)(Cn3cncn3)c3ccc(F)cc3F)c2=O)cc1)c1ccccc1F` (single isomer, unassigned), the MIC80 came to 0.0625 µg/mL (≈ 0.117 µM) in assay [1]; 4 µg/mL (≈ 7.47 µM) in assay [2]; 0.0625 µg/mL (≈ 0.117 µM) in assay [3]; 0.0156 µg/mL (≈ 0.0291 µM) in assay [4]; 1 µg/mL (≈ 1.87 µM) in assay [5]; 64 µg/mL (≈ 120 µM) in assay [6]. In addition, the MIC80 was 16 µg/mL (≈ 29.9 µM) in assay [7] and more than 64 µg/mL in assay [8].

In the case of `O=C(Nc1ccc(-n2cnn(CC(O)(Cn3cncn3)c3ccc(F)cc3F)c2=O)cc1)c1ccc(OC(F)(F)F)cc1` (single isomer, unassigned), the MIC80 was 0.25 µg/mL (≈ 0.416 µM) in assay [1]; 1 µg/mL (≈ 1.66 µM) in assay [2]; 64 µg/mL (≈ 106 µM) in assay [3]; 1 µg/mL (≈ 1.66 µM) in assay [4]; more than 64 µg/mL in assay [5]; more than 64 µg/mL in assay [6]. The figures for the MIC80 in assay [7] and in assay [8] were 4 µg/mL (≈ 6.65 µM) and more than 64 µg/mL, respectively.

In the case of `COc1ccc(/C=C/C(=O)Nc2ccc(-n3cnn(CC(O)(Cn4cncn4)c4ccc(F)cc4F)c3=O)cc2)cc1OC` (single isomer, unassigned), the MIC80 in assay [1] is 1 µg/mL (≈ 1.66 µM); in assay [2], 1 µg/mL (≈ 1.66 µM); in assay [3], 1 µg/mL (≈ 1.66 µM); in assay [4], 4 µg/mL (≈ 6.63 µM); in assay [5] it was more than 64 µg/mL; in assay [6] it was more than 64 µg/mL. In addition, the MIC80 in assay [7] and in assay [8] was more than 64 µg/mL each time.
